Screening data deposited in PubChem by several laboratories.
GalR3 antag: GalR3 antagonists in HEK293 cells, primary screen, cell-based, fluorescence readout; Galanin receptor type 3 (Homo sapiens), O60755; HEK293 GalR3-CNG cAMP membrane potential fluorescence; galR3 body fused to GalR1 C-terminus; inhibition, % at 3 µM; 360,000 compounds, 0.44% hits; AID 651719, 2012;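 active = inhibition above the screen-wide average plus 3 SD, cut at about 13% in these data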;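 also: forskolin and galanin both at EC90 stimulate the cells; cAMP rise reported by CNG channel membrane potential dye signal; 0% = forskolin plus galanin with DMSO and 100% = forskolin alone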
Target sequence (O60755 1-299 limits assumed): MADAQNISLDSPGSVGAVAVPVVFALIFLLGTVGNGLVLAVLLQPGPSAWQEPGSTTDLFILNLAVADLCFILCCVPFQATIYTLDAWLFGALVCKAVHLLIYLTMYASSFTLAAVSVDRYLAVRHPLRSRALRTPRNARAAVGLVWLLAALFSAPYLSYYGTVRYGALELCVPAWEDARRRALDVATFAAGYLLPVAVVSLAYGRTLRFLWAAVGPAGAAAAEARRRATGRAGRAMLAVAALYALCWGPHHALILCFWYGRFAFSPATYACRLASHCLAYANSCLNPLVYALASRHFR
NR2E3 ag-1: NR2E3 agonists in two-hybrid cells, primary screen, cell-based, luminescence, CHO-S, Gal4-NCOR/VP16-NR2E3; luciferase; inhibition of corepressor binding, % at 3.98 µM; 360,000 compounds, 0.35% hits; AID 602229, 2012;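 active = inhibition above the mean of all tested compounds plus 3 SD, cut at about 70% in these data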;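 also: 0% = DMSO with NR2E3 transfected cells and 100% = cells lacking NR2E3 construct; higher means lower luciferase signal from less NR2E3 corepressor binding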
Target sequence (Q9Y5X4 whole entry, looked up, the tested form may be a part): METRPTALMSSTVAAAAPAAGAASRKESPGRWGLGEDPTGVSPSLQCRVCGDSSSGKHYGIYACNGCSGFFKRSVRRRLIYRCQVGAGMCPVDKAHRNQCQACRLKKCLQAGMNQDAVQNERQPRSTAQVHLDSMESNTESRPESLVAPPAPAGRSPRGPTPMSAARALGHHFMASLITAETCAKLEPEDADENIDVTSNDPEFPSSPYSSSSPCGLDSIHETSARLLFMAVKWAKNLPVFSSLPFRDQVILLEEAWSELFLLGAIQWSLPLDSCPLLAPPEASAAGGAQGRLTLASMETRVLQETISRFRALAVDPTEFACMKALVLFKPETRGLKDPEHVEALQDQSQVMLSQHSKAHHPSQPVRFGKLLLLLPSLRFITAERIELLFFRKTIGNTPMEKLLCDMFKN
NadD inh: inhibitors of S. aureus NadD, primary screen, biochemical, colorimetric, uHTS | Nicotinate-nucleotide adenylyltransferase NadD (Staphylococcus aureus N315) | purified NadD enzyme, colorimetric absorbance read-out | inhibition, % at 20 µM | 360,000 compounds, 0.78% hits; in the data active = inhibition above about 26%
bovine MsrA act: bovine MsrA enzyme activators, primary screen, biochemical, absorbance, HTS; Methionine sulfoxide reductase A (Bos taurus); purified bovine MsrA, absorbance read-out; activation, % at 10.6 µM; 360,000 compounds, 0.3% hits; AID 602163, 2012; in the data active = activation above about 7.5%;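 also: 0% = vehicle and 100% = reference activator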
NR2E3 ag-2: inhibitors of NR2E3-RetCOR corepressor binding, primary screen, NR2E3 agonist project, biochemical, TR-FRET, GST-NR2E3, biotin-RetCOR; AID 2300, 2010; 1536-well; 320,000 compounds, 0.12% hits; Photoreceptor-specific nuclear receptor (Homo sapiens), Q9Y5X4; inhibition of corepressor binding, % at 4.78 µM;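 active = percent inhibition above the cutoff of mean plus 3 SD of all tested compounds, set per screening campaign, cut at about 20% in these data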;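 also: 0% = DMSO wells and 100% = biotin wells as full block of FRET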
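Material: NR2E3–RetCOR corepressor complex / Incubation: Compound–protein incubation for 5 h at 4 °C / Dosing: compound at 4.8 µM, single dose / Detection: time-resolved FRET / Benchmarks: high control biotin, low control 0.6% DMSO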
MsrA inh: bovine MsrA enzyme inhibitors, primary screen, biochemical, absorbance, HTS; inhibition, % at 15.5 µM; 360,000 compounds, 0.75% hits; Methionine sulfoxide reductase A (Bos taurus); purified bovine MsrA, absorbance read-out; in the data active = inhibition above about 4.5%;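 also: 0% = vehicle wells with enzyme and 100% = reference inhibitor wells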
GalR3 conf: GalR3 antagonist hit confirmation, cell-based, fluorescence, triplicate. HEK293 GalR3 CNG cAMP biosensor, membrane potential fluorescence; galR3 fused to GalR1 carboxy tail; challenged with forskolin and galanin at EC90. 1,600 compounds, 59% hits. inhibition, % at 3 µM. shares compounds with GalR3 antag;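 active = inhibition above the primary screen's cutoff, the mean inhibition of all screened compounds plus 3 SD, cut at about 13% in these data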;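 also: 0% = forskolin plus galanin and 100% = forskolin alone with DMSO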
CNG parental: nonspecific cAMP agonists in parental HEK-CNG cells, counter-screen for GalR3 antagonist project, cell-based, fluorescence, high throughput; shares compounds with GalR3 antag; HEK293-CNG parental cells, cAMP membrane potential fluorescence; normalised: DMSO wells 0%, forskolin wells 100%; activation, % at 3 µM; 1,600 compounds, 10% hits; AID 652268, 2013; in the data active = activation above about 1.3%
* hit, by the source's call; · = no result shown. A selection: hits, their analogues and other compounds. The true share with any hit is near 2.5%.

SMILES | GalR3 antag | NR2E3 ag-1 | NadD inh | bovine MsrA act | NR2E3 ag-2 | MsrA inh | GalR3 conf | CNG parental
COc1ccc(C(=O)/C=C/c2cccc(OCc3ccccc3)c2)cc1CSCC(=O)O | -4.2 | -1.4 | 18.1 | -7.7 | 2.0 | 1.9 | · | ·
COC(=O)C1=C(C)N(C(C)C)C(=O)C1(NC(C)=O)C(F)(F)F (stereo not given) | -4.3 | 1.7 | -6.1 | 0.1 | 2.0 | -0.2 | · | ·
CC1CCN(C(=O)c2[nH]cnc2C(=O)N2CCN(C(=O)OC(C)(C)C)CC2)CC1 | -4.3 | -8.1 | -2.0 | -5.1 | 0.8 | -0.7 | · | ·
CCOc1cc(/C=C2\CCC/C(=C\c3cc(Cl)c(O)c(OCC)c3)C2=O)cc(Cl)c1O | 24.1* | 16.4 | 46.1* | -3.1 | 0.4 | 1.8 | 53.5* | -0.1
CCCCc1ccc(NC(=O)c2ccc(N(C)S(C)(=O)=O)cc2)cc1 | 36.0* | 16.4 | -2.1 | -9.9 | 2.3 | -0.5 | 115.4* | -0.8
CCOC(=O)c1ccc(NC(=O)c2ccc(C)c(S(=O)(=O)N3CCOCC3)c2)cc1 | 98.4* | 27.3 | -11.6 | -3.3 | 1.0 | -0.4 | 106.8* | -0.3
CC(C)(C)c1ccc(C(=O)Nc2ccc(CN3CCS(=O)(=O)CC3)cc2)cc1 | 33.9* | -14.4 | 4.0 | -5.5 | -2.6 | 1.4 | 103.4* | -0.5
Cc1cccc(/C=N/NC(=O)c2ccc(NC(=O)c3ccc(Cl)cc3)cc2)n1 | -8.8 | -1.9 | 8.1 | -0.4 | 4.5 | -0.9 | · | ·
O=C(O)COc1ccccc1/C=N/NC(=O)c1cc(-c2ccccc2)nc2ccccc12 | -1.1 | -0.4 | 2.8 | -5.6 | 0.5 | 3.7 | · | ·
Cc1cc(=O)oc2cc(OC(C)C(=O)Nc3ccc(N4CCCCC4)cc3)ccc12 (stereo not given) | 0.4 | -10.9 | 10.3 | 0.1 | 2.8 | 0.9 | · | ·
N#Cc1ccccc1S(=O)(=O)NC(=O)[C@H]1O[C@@H](n2cnc3c(N)ncnc32)[C@H](O)[C@@H]1O | 20.9* | 5.1 | -2.2 | -7.2 | · | -1.2 | 45.0* | 1.4*
NNC(=S)NC1CC2CC1C1C=CCC21 (stereo not given) | 0.5 | 35.9 | 7.7 | -2.2 | 1.6 | 1.2 | · | ·
CCOC(=O)C1=C(C)NC(C)=C(C(=O)OCC)C1c1sccc1C | -6.3 | -7.9 | -6.0 | 1.6 | -1.4 | 0.9 | · | ·
O=C(NNc1nc2cc3c(cc2s1)OCCO3)c1ccccc1 | -5.5 | -138.4 | 6.4 | -3.1 | -4.5 | -1.1 | · | ·
Cc1ccc[n+](-c2[nH]c(=O)sc2/C=N/N=C(\[O-])c2cccnc2)c1 | -7.7 | -8.8 | 5.1 | 3.3 | 0.9 | 3.7 | · | ·
O=C(CCc1ccccc1)c1ccc2c(c1)OCCCO2 | -4.0 | -155.9 | -2.0 | 5.4 | -1.4 | -0.2 | · | ·
CCC1=NN(C(=O)Cc2ccc([N+](=O)[O-])cc2)C(O)(C(C)(C)C)C1 (stereo not given) | 7.5 | 9.4 | -5.1 | -7.8 | 4.3 | 0.5 | · | ·
CCc1ccc(CN2CCN(C(=O)c3cccc(OC)c3OC)CC2)cc1 | 98.4* | 4.6 | 0.3 | -3.0 | 3.2 | -0.5 | 100.5* | -0.4
CS(=O)(=O)c1ncc(Cl)c(C(=O)Nc2ccc3ccccc3c2)n1 | 20.0* | 19.6 | 1.3 | -6.9 | · | 1.2 | -1.8 | 0.4
COc1ccc(N2C(=O)NC(=O)C2=O)cc1 | -9.5 | 1.8 | 0.8 | -3.8 | 1.3 | -1.1 | · | ·
CCOc1ccc(S(=O)(=O)NCCC(=O)OCC(=O)c2ccc(NC(C)=O)cc2)cc1 | 1.1 | -9.4 | -0.3 | -2.0 | 2.8 | 0.7 | · | ·
CCn1c(N)nc2c1c(=O)n(C)c(=O)n2C | 3.5 | -1.0 | 3.7 | -0.1 | 3.0 | 0.6 | · | ·
CCOC(=O)C(C)n1cnc2c1c(=O)[nH]c(=O)n2C (stereo not given) | -2.7 | 14.0 | 2.0 | -17.2 | 2.6 | 1.0 | · | ·
Cn1c(-c2ccccc2)cnc1NCc1cc2c(cc1[N+](=O)[O-])OCO2 | -2.7 | -25.2 | -6.3 | -1.4 | -0.6 | 0.4 | · | ·
O=C(Nc1ccccc1)c1nn(-c2cccc(C(F)(F)F)c2)ccc1=O | 45.2* | -29.2 | 4.5 | -4.7 | 2.8 | 1.4 | 50.3* | 0.2
SMILES | GalR3 antag | NR2E3 ag-1 | NadD inh | bovine MsrA act | NR2E3 ag-2 | MsrA inh | GalR3 conf | CNG parental
Cc1nccn1CCc1nc(N)nc(N)n1 | -6.5 | 7.6 | -4.8 | -3.4 | 0.2 | -0.4 | · | ·
CCSc1nnc(N2C(=O)C(O)=C(C(=O)c3ccco3)C2c2cccc(OC)c2)s1 (stereo not given) | 14.0* | -29.9 | 10.4 | -3.0 | 2.8 | 1.9 | 6.4 | -0.2
COc1ccc(Nc2nc(N)c(C(=O)c3ccc(OC)cc3)s2)cc1 | -5.7 | -36.4 | 4.9 | 0.3 | -0.7 | 1.7 | · | ·
Cc1ccc(S(=O)(=O)N2[C@H](CC(=O)c3ccc(F)cc3)OC[C@@H]2C(C)C)cc1 | -5.6 | · | · | · | · | 1.5 | · | ·
O=C(Nc1ccc(S(=O)(=O)Nc2ccccc2)cc1)c1ccc(CN2CCOCC2)cc1 | 98.2* | 0.9 | 5.3 | -3.8 | 2.7 | 0.6 | 109.8* | -0.7
COc1ccccc1CNC(=S)NC1CCCCC1 | 13.7* | -13.5 | 4.7 | -7.0 | -0.9 | 0.4 | 12.5 | 0.0
CCOc1ccccc1OCC(=O)N/N=C(\C)Cc1ccc(OC)cc1 | 22.4* | 12.8 | -2.7 | 3.7 | 2.8 | 0.9 | -1.6 | 1.0
O=C(NC1CCCCC1)C1CCN(c2ncccn2)CC1 | -7.8 | -4.9 | -2.0 | -12.4 | -3.9 | 0.1 | · | ·
C[C@H]1C[C@H]2[C@@H]3CCC4=CC(=O)C=C[C@]4(C)[C@@]3(F)[C@@H](O)C[C@]2(C)[C@@]1(O)C(=O)CO | 27.7* | 22.8 | -4.6 | -4.2 | 1.2 | -0.3 | 43.7* | 3.9*
COC(=O)C1=CO[C@@H](O[C@@H]2O[C@H](CO)[C@@H](O)[C@H](O)[C@H]2O)C2C1C=C[C@@]2(O)CO (stereo not given in full) | · | 6.1 | 2.2 | -9.1 | · | 1.4 | 7.7 | 0.2
O=C(COc1ccc(Br)cc1Br)NC1CCCC1 | 42.2* | -75.4 | 1.0 | -10.3 | 1.8 | 0.6 | 72.9* | -0.1
O=[N+]([O-])c1ccc2[nH]c(=S)[nH]c2c1 | -7.6 | 28.4 | 4.7 | 2.5 | · | 2.9 | · | ·
CCN1CCN(S(=O)(=O)c2cc(OCC(=O)NC3CCCCC3)c(C)cc2Cl)CC1 | 24.8* | 32.0 | -4.2 | -12.6 | 1.6 | -0.4 | 55.4* | 0.1
